Measured values: PMC9328817 (Journal of Food and Drug Analysis, 2016)
Where a SMILES comes first, the peptide text is derived from it.

B1: lactoferrin: iron-binding multifunctional protein in camel milk (protein, UniProt Q9TUM0 20-708, looked up)
Lactotransferrin: ASKKSVRWCTTSPAESSKCAQWQRRMKKVRGPSVTCVKKTSRFECIQAISTEKADAVTLDGGLVYDAGLDPYKLRPIAAEVYGTENNPQTHYYAVAIAKKGTNFQLNQLQGLKSCHTGLGRSAGWNIPMGLLRPFLDWTGPPEPLQKAVAKFFSASCVPCVDGKEYPNLCQLCAGTGENKCACSSQEPYFGYSGAFKCLQDGAGDVAFVKDSTVFESLPAKADRDQYELLCPNNTRKPVDAFQECHLARVPSHAVVARSVNGKEDLIWKLLVKAQEKFGRGKPSGFQLFGSPAGQKDLLFKDSALGLLRISSKIDSGLYLGSNYITAIRGLRETAAEVELRRAQVVWCAVGSDEQLKCQEWSRQSNQSVVCATASTTEDCIALVLKGEADALSLDGGYIYIAGKCGLVPVLAESQQSPESSGLDCVHRPVKGYLAVAVVRKANDKITWNSLRGKKSCHTAVDRTAGWNIPMGLLSKNTDSCRFDEFLSQSCAPGSDPRSKLCALCAGNEEGQNKCVPNSSERYYGYTGAFRCLAENVGDVAFVKDVTVLDNTDGKNTEQWAKDLKLGDFELLCLNGTRKPVTEAESCHLAVAPNHAVVSRIDKVAHLEQVLLRQQAHFGRNGRDCPGKFCLFQSKTKNLLFNDNTECLAKLQGKTTYEEYLGPQYVTAIAKLRRCSTSPLLEACAFLMR

How the values were obtained:
HepG2 cells = assay: MTT viability assay; format: cell-based; details: for Inhibitory effect on the growth of HepG2 cancer cells (in words): 0-1 mg/mL; for Growth inhibition of HepG2 cells: highest concentration tested 1 mg/mL, 24, 48 and 72 hours
Summary of the method: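 HepG2 cells were grown in DMEM with 10% FBS, L-glutamine and 1% penicillin/streptomycin at 37°C, humidified, 5% CO2, and treated in log phase at 80% confluence. After seeding and 24 h incubation, cells received peptides at 0–1 mg/mL for 24, 48 or 72 h. MTT was added (4 h, dark, 37°C), DMSO was added, and A570 was read against untreated cells.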

cancer cell growth = details: cited from earlier work

Molecule | Inhibitory effect on the growth of HepG2 cancer cells (in words) (HepG2 cells) | Growth inhibition of HepG2 cells (HepG2 cells) | Reduction of cancer cell growth (cancer cell growth) [%]
CC(C)C[C@H](NC(=O)[C@H](CCC(N)=O)NC(=O)[C@H](CC(=O)O)NC(=O)[C@H](CCC(N)=O)NC(=O)[C@H](CCC(N)=O)NC(=O)[C@H](CCC(=O)O)NC(=O)[C@H](CC(=O)O)NC(=O)[C@H](CCC(=O)O)NC(=O)[C@@H](NC(=O)[C@H](CCC(N)=O)NC(=O)[C@H](CCC(N)=O)NC(=O)[C@H](CCC(N)=O)NC(=O)[C@H](CCC(=O)O)NC(=O)[C@H](CCC(=O)O)NC(=O)[C@@H](N)CC(C)C)[C@@H](C)O)C(=O)O [LL-15] (H-LEEQQQTEDEQQDQL-OH) | no significant inhibitory effects | about 20% | –
CC(C)C[C@H](NC(=O)[C@H](CCCNC(=N)N)NC(=O)[C@H](Cc1c[nH]cn1)NC(=O)[C@H](CC(C)C)NC(=O)[C@H](CCC(=O)O)NC(=O)[C@H](CCC(=O)O)NC(=O)[C@H](CC(C)C)NC(=O)[C@@H](N)Cc1ccc(O)cc1)C(=O)N[C@@H](CC(N)=O)C(=O)N[C@@H](C)C(=O)NCC(=O)N[C@@H](Cc1ccc(O)cc1)C(=O)O [YY-11] (H-YLEELHRLNAGY-OH) | no significant inhibitory effects | about 20% | –
CC(C)C[C@H](NC(=O)CNC(=O)[C@@H](N)CCCNC(=N)N)C(=O)N[C@@H](Cc1c[nH]cn1)C(=O)N1CCC[C@H]1C(=O)N[C@H](C(=O)N1CCC[C@H]1C(=O)N[C@@H](CCC(N)=O)C(=O)O)C(C)C [RQ-8] (H-RGLHPVPQ-OH) | no significant inhibitory effects | about 20% | –
B1 | – | – | 56
